Published values from different studies.
Protocols differ between the studies behind these lines.
Target: Aurora kinase A (AURKA, Homo sapiens, UniProt O14965)
Residues used in one study (O14965 1-403): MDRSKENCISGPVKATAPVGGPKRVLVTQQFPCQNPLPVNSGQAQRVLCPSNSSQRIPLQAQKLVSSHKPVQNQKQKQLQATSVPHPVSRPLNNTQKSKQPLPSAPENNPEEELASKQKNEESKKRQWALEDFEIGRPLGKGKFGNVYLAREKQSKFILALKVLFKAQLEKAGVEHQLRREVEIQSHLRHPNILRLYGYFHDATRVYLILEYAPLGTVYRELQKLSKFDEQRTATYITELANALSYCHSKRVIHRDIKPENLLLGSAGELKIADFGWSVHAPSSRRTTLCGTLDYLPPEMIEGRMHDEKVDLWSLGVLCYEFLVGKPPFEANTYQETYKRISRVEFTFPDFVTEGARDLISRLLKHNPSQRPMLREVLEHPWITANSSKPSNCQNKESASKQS

| Structure (SMILES) | effect on | method | tested at | remaining binding [%] |
| --- | --- | --- | --- | --- |
| COCCOc1nc(-c2ccc(Cl)nc2)nc2c1CN(C(=O)c1ncn3ccccc13)CC2 | cell-free assay | competition with immobilised ligand | 0.1 µM | 81 |
| COc1cnc(Nc2cccc(S(N)(=O)=O)c2)nc1N1CCN(c2ccccc2)C(=O)C1 | binding | competition with immobilised ligand | 1 µM | 80 |
| COc1ccnn2ncc(-c3ccnc(N(C)C)n3)c12 | binding |  | 1 µM | 93 |
| C[C@@H]1CN(c2ccc3ncc(-c4ccc5[nH]nc(C6CC6)c5c4)n3n2)C[C@H](C)O1 | binding | competition with immobilised ligand | 0.5 µM | 85 |
| COc1cc(-c2cn(C3CCc4ccccc4N(CC(F)(F)F)C3=O)nn2)ccc1-n1ccc(C)n1 (stereo not shown) | cell-free assay | competition with immobilised ligand | 1 µM | 58 |
| CN(C)c1ncc(F)c(-c2cnn3ncccc23)n1 | binding |  | 1 µM | 100 |
| C[C@@H](c1ccc(-n2cnc3c(N)ncnc32)cc1)N1CCc2nn(C)c(Cc3ccccc3)c2C1=O | binding | competition with immobilised ligand | 0.1 µM | 73 |
| CC(C)(C)c1ccc(-c2nc(CBr)nn2-c2cccc(O)c2)cc1 | cell-free assay | competition with immobilised ligand | 10 µM | 91 |
| CCC(=O)N[C@H]1CC[C@@H](C(=O)N(C)c2ccc(-c3nc4ccccc4o3)cc2)C1 | cell-free assay | competition with immobilised ligand | 1 µM | 43 |
| Cc1cnc(Nc2ccc(C(=O)N3CCC(N4CCCC4)CC3)cc2)nc1-c1cc2ccccc2s1 | binding | competition with immobilised ligand | 1 µM | 2 |
| O=C(NS(=O)(=O)c1ccc(NCC2CCOCC2)c([N+](=O)[O-])c1)c1ccc(N2CCN(Cc3ccc(C(F)(F)F)cc3-c3ccc(Cl)cc3)CC2)cc1Oc1cnc2[nH]ccc2c1 | cell-free assay | competition with immobilised ligand | 1 µM | 96 |
| C=CC(=O)N1CCC(C(=O)NCC(=O)N2CCN(c3nc(-c4cnc(N)nc4C(F)F)nc(N4CCOCC4)n3)CC2)CC1 | binding | competition with immobilised ligand | 1 µM | 96 |
| C[C@H]1CCN(c2nccc(-c3cnn4ncccc34)n2)C1 | binding |  | 1 µM | 91 |
| O=C(NCCCN1CCOCC1)c1ccc(Nc2ncc(Cl)c(-c3ccc(Cl)s3)n2)cc1 | binding | competition with immobilised ligand | 1 µM | 12 |
| FC(F)(F)Oc1cccc(-c2cnc3ccc(-c4ccncc4)nn23)c1 | cell-free assay | competition with immobilised ligand | 5 µM | 91 |
| c1cnn2ncc(-c3ccnc(N4CCC45COC5)n3)c2c1 | binding |  | 1 µM | 90 |
| O=C(NCCCN1CCOCC1)c1ccc(Nc2nccc(-c3cc4ccccc4s3)n2)cc1 | binding | competition with immobilised ligand | 1 µM | 55 |
| O=C(Nc1c[nH]nc1C(=O)NC1CCNCC1)c1cc(F)cc(F)c1 | binding | competition with immobilised ligand | 1 µM | 100 |
| N[C@H]1CCN(c2nccc(-c3cnn4ncccc34)n2)C1 | binding |  | 1 µM | 97 |
| O=c1nc(-c2ccccn2)sc2ccccc12 | cell-free assay | competition with immobilised ligand | 1 µM | 87 |
| N#Cc1ccccc1CSc1nnc2c(n1)[nH]c1ccccc12 | binding | competition with immobilised ligand | 10 µM | 100 |
| CSc1cccnc1N1CCN(Cc2nc3ccccc3[nH]2)CC1 | cell-free assay | competition with immobilised ligand | 1 µM | 74 |
| F[C@@H]1CCN(c2nccc(-c3cnn4ncccc34)n2)C1 | binding |  | 1 µM | 91 |
| CN(C(=O)c1ccccc1)c1cc(N(C)c2ccc3c(c2)CCc2ccc(C(=O)NCCN4CCOCC4)cc2C3=O)ccc1F | cell-free assay | competition with immobilised ligand | 1 µM | 100 |
| CN(c1nccc(-c2cnn3ncccc23)n1)C1CC1 | binding |  | 1 µM | 84 |
